Laboratory results: ChEMBL document CHEMBL1147432, “Rational design of azepane-glycoside antibiotics targeting the bacterial ribosome” (Bioorg Med Chem Lett, 2004)
Values after ≈ are worked out from the molar mass of the structure shown.

Legend:
[1] = system: Staphylococcus aureus; assay: Compound was tested for bacterial translation inhibition (in vitro) using transcription-translation assay; assay type: functional
Procedure, shortened: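 Coupled in vitro transcription–translation assay; IC50 from dose–response curves averaged over six independent experiments, error bars ±1σ.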

[2] = target: Nucleic Acid; assay: Compound was tested for binding to the bacterial decoding-site RNA target using an RNA fluorescence assay; assay type: nucleic-acid assay
Procedure, shortened: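 Fluorescence assay on a model decoding-site oligonucleotide, reporting ligand-induced flipping out of adenines A1492 and A1493; binding curve averaged from two titrations and fitted to a single-site model to give IC50.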

[3] = system: Escherichia coli; assay: Antibacterial activity against Escherichia coli (Strain ATCC 25922); assay type: functional
[4] = system: Staphylococcus aureus; assay: Antibacterial activity against Staphylococcus aureus (ATCC-25923); assay type: functional
[5] = Cytotoxic concentration against proliferation of eukaryotic cells; assay type: functional

IC50 [1]	IC50 [2]	MIC [3]	MIC [4]	SMILES	CC50 [5]
75 µM	> 250 µM	> 64 µg/mL	> 64 µg/mL	CN1CC[C@H](N)[C@@H](O[C@H]2O[C@H](CN)[C@@H](O)[C@H](O)[C@H]2N)C[C@@H]1CO	
39 µM	> 250 µM	> 64 µg/mL	> 64 µg/mL	NC[C@H]1O[C@H](O[C@H]2CCN[C@H](CO)C[C@@H]2N)[C@H](N)[C@@H](O)[C@@H]1O	
6.4 µM	12 µM	> 64 µg/mL	32 µg/mL (≈ 99.9 µM)	NC[C@H]1O[C@H](O[C@@H]2C[C@H](CO)NCC[C@H]2N)[C@H](N)[C@@H](O)[C@@H]1O	> 320 µM
180 µM	80 µM	> 64 µg/mL	> 64 µg/mL	NC[C@H]1O[C@H](O[C@@H]2C[C@@H](CO)NCC[C@H]2N)[C@H](N)[C@@H](O)[C@@H]1O	
230 µM	> 250 µM	> 64 µg/mL	> 64 µg/mL	NC[C@H]1O[C@H](O[C@@H]2CCN[C@@H](CO)C[C@H]2N)[C@H](N)[C@@H](O)[C@@H]1O	
110 µM	> 250 µM	> 64 µg/mL	> 64 µg/mL	N[C@H]1[C@@H](O[C@H]2C[C@H](CO)NCC[C@@H]2N)O[C@H](CO)[C@@H](O)[C@@H]1O	
82 µM	> 250 µM	> 64 µg/mL	> 64 µg/mL	NC[C@H]1O[C@H](O[C@H]2C[C@H](CCl)NCC[C@@H]2N)[C@H](N)[C@@H](O)[C@@H]1O	
> 1000 µM	> 250 µM	> 64 µg/mL	> 64 µg/mL	NC[C@H]1O[C@H](O[C@H]2C[C@@H]3COC(=O)N3CC[C@@H]2N)[C@H](N)[C@@H](O)[C@@H]1O	
5.7 µM	11 µM	> 64 µg/mL	64 µg/mL (≈ 200 µM)	NC[C@H]1O[C@H](O[C@H]2C[C@H](CO)NCC[C@@H]2N)[C@H](N)[C@@H](O)[C@@H]1O	> 320 µM
170 µM	> 250 µM	> 64 µg/mL	> 64 µg/mL	NC[C@H]1C[C@H](O[C@H]2O[C@H](CN)[C@@H](O)[C@H](O)[C@H]2N)[C@@H](N)CCN1	
> 1000 µM	> 250 µM	> 64 µg/mL	> 64 µg/mL	NC[C@H]1O[C@H](O[C@H]2C[C@H](CO)NCC[C@@H]2N)[C@H](N)[C@@H](OCc2ccccc2)[C@@H]1OCc1ccccc1	
370 µM	> 250 µM	> 64 µg/mL	> 64 µg/mL	NC[C@H]1O[C@H](O[C@H]2CCN[C@@H](CO)C[C@@H]2N)[C@H](N)[C@@H](O)[C@@H]1O	
47 µM	> 250 µM	> 64 µg/mL	> 64 µg/mL	NC[C@H]1O[C@H](O[C@@H]2CCN[C@H](CO)C[C@H]2N)[C@H](N)[C@@H](O)[C@@H]1O	
